# Source: PubChem (The Scripps Research Institute Molecular Screening Center)
# PAFAH1B2 FP inh: PAFAH1B2 enzyme inhibitors, primary screen, biochemical, fluorescence polarization, human | inhibition, % at 3.39 µM | 1.2% of 340,000 active | Platelet-activating factor acetylhydrolase IB subunit alpha2 (Homo sapiens), P68402 | recombinant PAFAH1B2, FP-rhodamine activity probe;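 active = inhibition above the mean of all tested compounds plus 3 SD, cut at about 24% in these data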;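 note: 0% = enzyme with DMSO and 100% = wells lacking PAFAH1B2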
# Target sequence (P68402 whole entry, looked up): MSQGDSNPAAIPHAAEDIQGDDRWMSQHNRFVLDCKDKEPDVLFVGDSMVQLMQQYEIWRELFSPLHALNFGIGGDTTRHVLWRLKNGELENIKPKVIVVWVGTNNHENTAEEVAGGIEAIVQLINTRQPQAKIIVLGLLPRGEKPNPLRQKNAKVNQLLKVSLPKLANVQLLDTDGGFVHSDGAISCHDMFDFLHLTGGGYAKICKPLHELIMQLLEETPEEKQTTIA
# PAFAH1B3 FP inh: PAFAH1B3 enzyme inhibitors, primary screen, biochemical, fluorescence polarization, human; AID 492972, 2010; inhibition, % at 3.39 µM; recombinant PAFAH1B3, FP-rhodamine probe; 0.28% of 340,000 active; Platelet-activating factor acetylhydrolase IB subunit alpha1 (Homo sapiens), Q15102;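 active = inhibition above the screen-wide average of all tested compounds plus 3 SD, cut at about 25% in these data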;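 note: 0% = enzyme with DMSO only and 100% = wells lacking PAFAH1B3 protein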
# mABHD4 FP: ABHD4 inhibitors, primary screen, biochemical, fluorescence polarization, mouse. (Lyso)-N-acylphosphatidylethanolamine lipase (Mus musculus), Q8VD66. inhibition, % at 8.92 µM. purified mABHD4, FP-Rh probe fluorescence polarization. 0.54% of 370,000 active;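 active = inhibition exceeding the mean over every tested compound plus 3 SD, cut at about 30% in these data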;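 note: 0% = plate median of compound wells and 100% = S159A mutant with DMSO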
#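 Test system: mABHD4 protein | Buffer or medium: HEPES pH 7.0 buffer, 150 mM NaCl, 0.01% Pluronic F-127 | Probe or stimulus: FP-Rh fluorescent activity-based probe, added after compound pre-incubation | Timing: Pre-incubation 45 min, probe exposure 60 min, at 25 °C | Technique: Fluorescence polarization, excitation 525 nm, emission 598 nm, BODIPY TMR filters | Repeats: Single well per compound (singlicate)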
# PAFAH2 inh: PAFAH2 enzyme inhibitors, primary screen, biochemical, fluorescence polarization, human; Platelet-activating factor acetylhydrolase 2, cytoplasmic (Homo sapiens), Q99487; recombinant PAFAH2, FP-rhodamine activity probe; inhibition, % at 3.39 µM; 0.99% of 340,000 active;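 active = inhibition above the mean over all tested compounds plus 3 SD, cut at about 30% in these data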;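 note: inhibitors block probe labeling of enzyme so polarization drops; 0% = enzyme with DMSO and 100% = wells lacking PAFAH2 protein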
# pPAFAH inh: pPAFAH enzyme inhibitors, primary screen, biochemical, fluorescence polarization, human; Platelet-activating factor acetylhydrolase (Homo sapiens), Q13093; recombinant pPAFAH, FP-rhodamine probe fluorescence polarization; inhibition, % at 3.39 µM; 1.5% of 330,000 active; AID 463082, 2010;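 active = inhibition above the mean inhibition across the screen plus 3 SD, cut at about 25% in these data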;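 note: inhibitors block binding of the rhodamine activity-based probe so polarization drops; 0% = enzyme with DMSO and 100% = wells lacking pPAFAH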
# Target sequence (Q13093 whole entry, looked up): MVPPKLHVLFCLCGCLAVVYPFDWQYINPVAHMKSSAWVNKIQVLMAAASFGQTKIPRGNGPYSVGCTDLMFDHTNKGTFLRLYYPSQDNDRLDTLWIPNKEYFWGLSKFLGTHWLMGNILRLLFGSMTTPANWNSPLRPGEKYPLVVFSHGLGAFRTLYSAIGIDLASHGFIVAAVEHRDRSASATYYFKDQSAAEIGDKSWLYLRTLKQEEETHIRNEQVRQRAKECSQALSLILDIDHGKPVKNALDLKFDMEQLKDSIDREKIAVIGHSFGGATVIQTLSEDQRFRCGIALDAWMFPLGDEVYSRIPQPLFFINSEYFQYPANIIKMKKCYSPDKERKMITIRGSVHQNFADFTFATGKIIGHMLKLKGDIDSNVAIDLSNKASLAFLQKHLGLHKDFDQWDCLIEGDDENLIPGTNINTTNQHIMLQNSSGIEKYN
# HTRA1 inhibitor: HTRA1 serine protease inhibitors, primary screen, biochemical, fluorescence polarization, HTS. Q92743. recombinant HTRA1, FP-rhodamine activity-based probe. inhibition, % at 5.96 µM. 0.5% of 340,000 active. AID 504803, 2011; in the data active = inhibition above about 36%;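 note: 0% = enzyme with DMSO and 100% = wells lacking enzyme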
# * = called active by the depositor; · = no result given. Compounds with a hit are over-represented: about 2.8% of the library has one in this group of screens.
SMILES,PAFAH1B2 FP inh,PAFAH1B3 FP inh,mABHD4 FP,PAFAH2 inh,pPAFAH inh,HTRA1 inhibitor
CC1(OC(=O)c2cccs2)C(=O)C=C2C=C(c3ccsc3)OC=C2C1=O (stereo not drawn),·,·,·,·,56*,·
CN(C)S(=O)(=O)c1cccc(C(=O)Nc2cc(Cl)ccc2O)c1,24*,-3,-4,-3,4,-11
CC(C)c1ccc(C(C)NCCS(=O)(=O)c2ccc(Cl)cc2)cc1 (stereo not drawn),34*,6,6,5,1,-11
COc1ccc(CN(CCN2CCOCC2)C(=O)c2cc(Cl)ccc2F)cc1OC,·,·,0,·,·,·
CCOC(=O)c1cc(-c2ccc(OC)cc2)nn1-c1ccc(C(=O)O)cc1,2,-7,0,5,31*,-4
CCN(CC)C(=O)CC[C@H]1CC[C@]2(CCCN(Cc3cccs3)C2)O1,·,·,0,·,·,·
COc1ccc(NC(=O)Nc2cccc3c2O[C@H](CN(C)C(=O)Nc2ccc(C(F)(F)F)cc2)[C@@H](C)CN([C@H](C)CO)C3=O)cc1,68*,3,·,-8,-2,-12
Cc1ccc(CSCCNC(=O)CCSc2ccccc2)cc1,41*,0,-6,4,12,-17
CN1C(=O)C(CC(=O)Nc2ccc(F)cc2)N(CCCc2ccccc2)C1=S (stereo not drawn),27*,2,-4,1,2,-35
Cc1ccc(CC#N)c(-c2c(CC#N)ccc(C)c2C)c1C,·,·,-1,·,·,-12
CC(C)(C)[C@H]1COC(=O)[C@@H](Cc2ccc(F)cc2)C/C=C\C[C@@H](CC(=O)N[C@H](CO)Cc2ccccc2)C(=O)N1,66*,-6,5,-5,6,4
CCN1CCCCC(NC(=O)c2ccc(F)c(F)c2)C1=O (stereo not drawn),·,·,5,·,·,·
CC[n+]1ccc(C)c2cc(S(=O)C(F)(F)F)ccc21 (stereo not drawn),4,4,·,-2,12,42*
Cc1ccc(NCC(=O)N/N=C\C(Br)=C\c2ccccc2)cc1,7,14,3,-8,27*,-10
Cc1ccc(CSc2nnc(C)c(=O)[nH]2)cc1,23,1,-1,8,16,-1
COc1ccc(NS(=O)(=O)c2cccc(C(=O)N3CCCC(C)C3)c2)cc1 (stereo not drawn),4,4,6,4,25*,-2
O=C(Nc1ccccc1)OC1CC2CC1[C@H]1CCCCN1[C@H]2Cc1ccccc1 (stereo partly drawn),·,·,-2,·,·,·
O=c1[nH]c(CCl)nc2cc(-c3ccc(F)cc3)sc12,29*,3,0,0,12,1
Cc1ccc(NC(=O)CC(=O)c2ccc([N+](=O)[O-])cc2)cc1S(=O)(=O)Nc1cccc(Cl)c1,27*,24,-64,19,-15,33
COC(=O)[C@H]1C[C@]2(C(C=C(C)C)S(=O)(=O)c3ccccc3)c3ccccc3N[C@H]2N1 (stereo partly drawn),·,·,9,·,·,·
NC(=O)c1ccc(NC(=O)COC(=O)c2cc3c(s2)CCC3)cc1,0,6,-5,11,8,-3
CCCc1cc(=O)[nH]c2nnc(SCC(=O)NC3CCCC3)n12,1,1,-4,2,6,1
O=C(Cn1nc(Br)nc1Br)c1ccccc1,29*,47*,-13,52*,4,-11
C[C@@H]1CN([C@@H](C)CO)C(=O)c2cc(NS(=O)(=O)c3cccs3)ccc2O[C@H]1CN(C)Cc1ccc(C(F)(F)F)cc1,5,9,-5,4,27*,-21
O=C(Cc1c[nH]c2ccccc12)Nc1ccc(Nc2cccnc2)c(-c2ccc(F)c(F)c2)c1,·,·,26,·,·,·
SMILES,PAFAH1B2 FP inh,PAFAH1B3 FP inh,mABHD4 FP,PAFAH2 inh,pPAFAH inh,HTRA1 inhibitor
COC(=O)C1CN(C2CCCC2)CCS(=O)(=O)N1Cc1cn(Cc2ccc(OC)cc2)nn1 (stereo not drawn),·,·,2,·,·,·
Cc1noc(C)c1NC(=O)Nc1ccc2c(c1)C(=O)N(C)[C@H]1CC[C@H](CC(=O)NCc3ccc(Cl)cc3)O[C@@H]1CO2,·,·,11,·,·,·
Cc1ccc(-c2cc(C(=O)NN=Cc3ccc(-c4ccccc4)cc3)[nH]n2)cc1C,·,·,3,·,·,·
COc1cccc(N=Nc2c(N)[nH][nH]c2=O)c1,6,12,6,2,-3,6
Cc1ccc(NC2=C/C(=N\S(=O)(=O)c3cccs3)c3ccccc3C2=O)c(C)c1,30*,65*,·,34*,29*,53*
COc1ccc(NC(=O)Cc2ccsc2)c(OC)c1,6,8,6,-2,7,5
Cc1cccc(C2C3=C(Nc4[nH]n(-c5ccccc5)c(=O)c42)c2ccccc2C3=O)c1 (stereo not drawn),52*,21,43*,62*,·,32
O=C(N/N=C\c1c(O)ccc2ccccc12)c1ccc(O)cc1,21,41*,1,-14,26*,14
COC(=O)C[C@@H]1CC[C@H]2[C@H](COc3ccc(NC(=O)Nc4ccc(C#N)cc4)cc3C(=O)N2C)O1,·,·,1,·,·,·
C[C@H]1CN([C@@H](C)CO)C(=O)c2cccc(NC(=O)Nc3ccc(C(F)(F)F)cc3)c2O[C@H]1CN(C)C,3,10,1,-13,30*,11
O=C(O)C1CCN(S(=O)(=O)c2ccc(Cl)s2)CC1,27*,8,9,1,-2,3
CCCn1c(/C=C/c2ccco2)nc2ccccc21,7,8,3,18,25*,18
Cc1cc(SCc2ccc(Cl)cc2Cl)nc(=O)[nH]1,4,-3,-4,13,14,-18
CCOc1ccc2oc(C(=O)OCC(=O)NC(=O)NC3CCCC3)c(C)c2c1,3,0,-4,0,3,-3
O=C1c2cc(Cl)ccc2-c2c(O)cc(Cl)cc21,2,6,11,-3,·,-11
O=C(COC(=O)/C=C/c1ccccc1Cl)NCC1CCCO1 (stereo not drawn),4,3,0,27,21,3
Cc1ccccc1NS(=O)(=O)c1ccc(OCC(=O)NCc2ccccn2)cc1,2,10,0,11,29*,-3
CC1(C)CC2CC(C)(CN2S(=O)(=O)c2cccc(C(N)=O)c2)C1 (stereo not drawn),29*,5,-1,-2,0,8
O=C(COC(=O)c1cc(=O)c2ccccc2o1)NC1CCCC1,3,-3,1,8,1,-1
CC1CCN(S(=O)(=O)c2ccc3c(c2)oc(=O)n3C)CC1,25*,6,1,-6,0,-11
Cc1ccc(SCCC(=O)Nc2ccccc2Br)cc1,26*,8,-2,2,3,-15
